# Compound activity from PubChem.
# Shown is part of a subset that was picked to be rich in hits.
# HUVEC prolif 384: inhibitors of human endothelial cell proliferation; viability, % at 10 µM (by protocol); HUVEC proliferation, CellTiter-Glo luminescence, 72 h; stronger effect = lower value; 1.1% of 86,000 active;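 active means viability at or below 30%; inactive means viability above 30%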;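 further: 100% = median luminescence of DMSO-only cell control wells on each plate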
# bCat KO growth: beta-catenin-lacking colon tumor cell growth suppression; HCT116 beta-catenin knockout viability, CellTiter-Glo, 60 h; stronger effect = lower value; viability, % at 10 µM; 1.5% of 140,000 active;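 active means viability at or under a set limit, the compound median less 4 SD, cut at about 6% in these data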;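 further: 0% = Hyamine 1622 control at 20 µM and 100% = untreated cell control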
# H69AR inhibit: blocks growth of human H69AR lung tumor cells. viability, % at 10 µM. 6% of 85,000 active. H69AR lung tumor viability, ATP luminescence, 72 h; stronger effect = lower value;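 active means viability at or below 40%; inactive means viability above 40%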;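 further: multidrug resistant small cell line overexpressing MRP-1 efflux transporter; 100% = mean luminescence of untreated control wells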
# PTK2B oligo ant: Pyk2 (human) oligomerization antagonism; Q293 cells, Pyk2 FERM NanoBiT luminescence; stronger effect = lower value; z-score (the deposit names both 25 µM and 10 µM); 0.83% of 99,000 active; AID 1347419;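 active means Z-score of -3 or lower, scaled per plate to the spread of control and sample wells; inactive means z-score above -3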;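 further: negative z-score means lost luminescence so less FERM oligomerization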
# Lung fibro prol: blocks proliferation of human lung fibroblasts; 1.1% of 85,000 active; LL 47 human lung fibroblast viability, ATP luminescence; stronger effect = lower value; viability, % at 10 µM;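 active means viability at or below 50% in the single dose screen; inactive means viability above 50%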;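 further: compound exposure lasted 72 h before the ATP readout; 100% = median luminescence of untreated cell-only wells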
#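 test system = LL 47 human lung fibroblasts | amount = 1,150 fibroblasts seeded per well | medium = 15% FBS in IMEM | times = overnight cell rest, 72 h compound treatment at 37 °C | measured by = CellTiter-Glo luminescence measuring cellular ATP | read-out = viability percentage against median untreated-cell control | benchmarks = cell-only wells, no compound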
# HCT116 PTEN-null: suppresses growth of cells with PTEN deletion | 1.2% of 140,000 active | AID 827 | HCT116 PTEN-null viability, CellTiter-Glo, 60 h; stronger effect = lower value | viability, % at 10 µM;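 active means viability at or below a set limit, 4 SD under the median of all tested compounds, cut at about 3.7% in these data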;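 further: PTEN knockout HCT116 line with beta catenin targeted HCT116 as companion control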
# * = called active by the depositor; / = no result shown.
SMILES,HUVEC prolif 384,bCat KO growth,H69AR inhibit,PTK2B oligo ant,Lung fibro prol,HCT116 PTEN-null
C=CCOc1cccc(C2c3c(oc4ccccc4c3=O)C(=O)N2c2ccccn2)c1 (stereo not drawn),63,73,26*,/,87,77
CCOC(=O)C1CCN(CC(=O)Nc2c(C(=O)OC)[nH]c3ccccc23)CC1,103,75,1.9*,/,102,85
O=C(c1ccco1)N1CCN(C(=O)c2cc(-c3ccccc3)nc3ccccc23)CC1,74,81,68,-0.19,98,77
CCN(CC)S(=O)(=O)c1ccc(OC)c(NC(=O)CSc2cc(Cl)ccc2Cl)c1,/,85,/,/,/,88
Cc1ccccc1NC(=S)N(C)Cc1cn(C)c2ccccc12,/,93,/,0.09,/,95
Cc1cccc(-c2nnc3n2N=C(c2ccc(Br)cc2)CS3)c1,72,/,52,/,78,/
CCOc1ccc(N(CC(=O)Nc2cccc(F)c2)S(=O)(=O)c2c(C)noc2C)cc1,86,64,30*,/,75,66
CCOc1cc(C2Nc3cccc4cccc(c34)N2)ccc1O,61,89,36*,-1,98,94
CCOc1ccc(OCC)c(NC(=O)CN2CCN(c3cccc(C)c3)C(C)C2)c1 (stereo not drawn),63,32,19*,0.13,76,88
COC(=O)/C(=C1/Oc2cc(C)oc(=O)c2S1)C(F)(F)F,/,3.6*,/,0.13,/,3.2*
CC1CC(c2ccccc2)n2nc(NC(=O)c3ccco3)nc2N1 (stereo not drawn),98,93,95,-0.91,104,92
Cc1ccc(-c2nn3c(C)nnc3s2)cc1NCc1c(F)cccc1Cl,53,27,28*,-3.5*,57,24
CC(=O)c1cc(-c2ccccc2)n(CC(=O)Nc2cccc(C)c2)c1C,/,77,/,/,/,78
O=C(Nc1nc(=S)ss1)c1ccc(Cl)cc1Cl,61,89,96,0.74,100,102
O=C(COC(=O)CNS(=O)(=O)c1c(Cl)cccc1Cl)Nc1cccnc1Cl,/,93,/,/,/,102
COc1ccc(-c2nn(-c3ccccc3)cc2/C=N/NC(=S)NC(C)C)cc1OC,/,73,/,/,/,76
FC(F)(F)c1cc(-c2ccco2)nc(NCc2ccccc2)n1,100,62,98,0.49,92,55
CCN1c2ccccc2NC2C1C(C(C)=O)C(=O)N2c1ccc(Cl)cc1 (stereo not drawn),54,75,18*,-0.46,79,69
O=C(Nc1ccc2nc(-c3cccnc3)[nH]c2c1)C1CCCCC1,75,96,25*,-0.58,103,94
Cn1cc(C(=O)c2ccc(Cl)cc2Cl)cc1C(=O)N/N=C(\N)COc1ccc(Cl)cc1Cl,62,14,18*,-0.49,68,18
COc1cc(OC)cc(-c2n[nH]c(=S)n2-c2cc(OC)ccc2OC)c1,101,88,24*,0.17,96,93
CCOC(=O)C1=C(C)NC(=S)N(C(C)=O)C1c1ccc(Cl)cc1 (stereo not drawn),78,1.1*,70,-1,90,0.9*
COc1ccc(CCN(C(=S)Nc2ccccc2)C2CC(=O)N(c3ccccc3)C2=O)cc1 (stereo not drawn),/,50,/,-0.5,/,66
CCC(NC(=O)N(Cc1ccccc1)Cc1ccc2c(c1)OCO2)(C(F)(F)F)C(F)(F)F,85,92,37*,-0.32,99,90
Oc1ccccc1C1Nc2cccc3cccc(c23)N1,78,88,34*,-0.13,88,102
SMILES,HUVEC prolif 384,bCat KO growth,H69AR inhibit,PTK2B oligo ant,Lung fibro prol,HCT116 PTEN-null
OCCN1CCN(C2Cc3cc(Cl)ccc3Sc3ccc(Cl)cc32)CC1 (stereo not drawn) (tested in a mixture with another compound),2.4*,33,8.9*,-0.64,92,44
CCNc1nc2c(c(=O)n(Cc3ccccc3)c(=O)n2C)n1Cc1ccccc1,/,86,/,-3.5*,/,74
COc1ccc(-c2[nH]c(-c3ccc(SC)cc3)nc2SCC(=O)Nc2nccs2)cc1,/,68,/,/,/,73
CCOc1ccc(N2C(=O)CC(n3nc(C)cc3C)C2=O)cc1 (stereo not drawn),91,96,87,-0.55,100,91
Cc1[nH]nc(-c2ccc(OCc3cnn(-c4ccccc4)c3)c(C)c2O)c1Oc1ccccc1,/,43,/,-0.5,/,37
CN1C(=O)CSc2ccc(NC(=O)Nc3ccccn3)cc21,99,47,77,-2.4,101,41
CCNC(=O)Cn1cc(C#N)c2ccccc21,98,103,88,0.07,77,99
O=C(CN1C(=O)COc2ccc(S(=O)(=O)N3CCCC3)cc21)NC1CCCCCCC1,/,76,/,/,/,88
CC(=O)OCCNc1cc(Sc2nc3ccccc3[nH]2)c2nonc2c1[N+](=O)[O-],/,1.6*,/,/,/,1.5*
Oc1ccc(Br)cc1-c1cc(-c2ccc(Cl)cc2)n[nH]1,8.1*,3.7*,54,0.1,39*,3.3*
C(=N\n1cnnc1)/c1cn(Cc2ccccc2)c2ccccc12,48,80,75,0,77,80
NC(=O)C1CCN(c2nc(C3CC3)nc3c2nnn3Cc2ccccc2Cl)CC1,85,83,31*,-1,94,83
CCCOc1ccc(NC(=O)CC2C(=O)N(Cc3ccccc3)C(=S)N2Cc2cccs2)cc1 (stereo not drawn),/,55,/,/,/,43
CCCn1c(N)c(C(=O)CSc2nnc(-c3ccco3)n2Cc2ccccc2)c(=O)[nH]c1=O,74,102,88,0.65,93,73
COC(=O)c1ccccc1NC(=O)c1cc([N+](=O)[O-])nn1Cc1ccccc1,/,100,/,/,/,93
O=C/C(=C\Nc1ccc(Cl)cn1)c1nc2cc(Cl)ccc2o1,35,68,38*,1.3,89,56
CCC1CC(CSc2ncn[nH]2)OC1=O (stereo not drawn),111,85,100,-0.89,100,88
Cc1ccc(C2NC(=O)c3ccccc3N2)s1 (stereo not drawn),56,16,32*,-0.13,60,21
O=C(NCc1cccnc1)/C(=C\c1ccc(-c2cccc(Cl)c2)o1)S(=O)(=O)c1ccccc1,/,1.7*,/,-1.4,/,1.7*
CCOC(=O)c1c(C)c(C(=O)Nc2ccccc2)c(C)n1CC,76,86,64,0.72,92,94
CCc1nnc(NC(=O)c2ccncc2)s1,94,100,96,-0.08,102,86
COc1ccc(C2CC(=O)c3cnc(NC(=O)c4ccccc4)nc3C2)c(OC)c1 (stereo not drawn),58,34,27*,2.4,89,34
COc1ccc(CNCCC(c2ccc(F)cc2)c2ccc(OC)cc2)cc1 (stereo not drawn),/,1.9*,/,/,/,9
CCc1nnc2n1N=C(c1ccc(-c3cc(Cl)ccc3Cl)o1)CS2,104,1.4*,8.5*,-0.13,92,1.7*
N#Cc1cnn(-c2ncnc3sc(-c4ccccc4)cc23)c1N,74,88,36*,0.1,96,89
